Measured values published in ChEMBL document CHEMBL2016533, “Paviosides A-H, eight new oleane type saponins from Aesculus pavia with cytotoxic activity” (Bioorg Med Chem, 2012).
≈ marks a conversion by molar mass, not a printed value.

How the values were obtained:
J774 = assay: Cytotoxicity against mouse J774 cells after 72 hrs by MTT assay; format: functional, cell-based; details: J774, 72 h
Summary of the method: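 J774 murine monocyte/macrophage cells are kept in suspension in stirred bottles (37 °C, DMEM, 10% FBS, 25 mM HEPES, 2 mM glutamine), then plated and allowed 2 h to adhere (37 °C, 5% CO2). Medium is refreshed, 1.2 v/v serial dilutions are added, and cells incubate 72 h. MTT (5 mg/mL) is added for 3 h, then solubilized in 50% DMF/20% SDS, pH 4.5. % dead cells = 100 − (OD treated/OD control)×100.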

WEHI-164 = assay: Cytotoxicity against mouse WEHI164 cells after 72 hrs by MTT assay; format: functional, cell-based; details: WEHI-164, 72 h
Summary of the method: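 WEHI 164 murine fibrosarcoma cells are kept adherent (DMEM, 10% heat-inactivated FBS, 25 mM HEPES), then plated and allowed 2 h to adhere (37 °C, 5% CO2). Medium is refreshed, 1.2 v/v serial dilutions are added, and cells incubate 72 h. MTT (5 mg/mL) is added for 3 h, then solubilized in 50% DMF/20% SDS, pH 4.5. % dead cells = 100 − (OD treated/OD control)×100.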

Structure (SMILES) | IC50 (J774) | IC50 (WEHI-164)
C/C=C(\C)C(=O)O[C@H]1[C@H](OC(C)=O)[C@]2(CO)[C@H](O)C[C@]3(C)C(=CC[C@@H]4[C@@]5(C)CC[C@H](O[C@@H]6O[C@H](C(=O)O)[C@@H](O[C@@H]7O[C@H](CO)[C@@H](O)[C@H](O)[C@H]7O)[C@H](O)[C@H]6O[C@@H]6OC[C@@H](O)[C@H](O)[C@H]6O)C(C)(C)[C@@H]5CC[C@]43C)[C@@H]2CC1(C)C [PAVIOSIDEA] | 5.7 µg/mL (≈ 5.25 µM) | 4.8 µg/mL (≈ 4.42 µM)
C/C=C(/C)C(=O)O[C@H]1[C@H](OC(C)=O)[C@]2(CO)[C@H](O)C[C@]3(C)C(=CC[C@@H]4[C@@]5(C)CC[C@H](O[C@@H]6O[C@H](C(=O)O)[C@@H](O[C@@H]7O[C@H](CO)[C@H](O)[C@H](O)[C@H]7O)[C@H](O)[C@H]6O[C@@H]6OC[C@@H](O)[C@H](O)[C@H]6O)C(C)(C)[C@@H]5CC[C@]43C)[C@@H]2CC1(C)C [PAVIOSIDED] | 6.6 µg/mL (≈ 6.08 µM) | 7.1 µg/mL (≈ 6.54 µM)
C/C=C(/C)C(=O)O[C@H]1[C@H](OC(C)=O)[C@]2(CO)[C@H](O)C[C@]3(C)C(=CC[C@@H]4[C@@]5(C)CC[C@H](O[C@@H]6O[C@H](C(=O)O)[C@@H](O[C@@H]7OC[C@@H](O)[C@H](O)[C@H]7O)[C@H](O)[C@H]6O[C@@H]6OC[C@@H](O)[C@H](O)[C@H]6O)[C@](C)(CO)[C@@H]5CC[C@]43C)[C@@H]2CC1(C)C [PAVIOSIDEH] | 3.5 µg/mL (≈ 3.27 µM) | 3.2 µg/mL (≈ 2.99 µM)
C/C=C(\C)C(=O)O[C@H]1[C@H](OC(C)=O)[C@]2(CO)[C@H](O)C[C@]3(C)C(=CC[C@@H]4[C@@]5(C)CC[C@H](O[C@@H]6O[C@H](C(=O)O)[C@@H](O[C@@H]7OC[C@@H](O)[C@H](O)[C@H]7O)[C@H](O)[C@H]6O[C@@H]6OC[C@@H](O)[C@H](O)[C@H]6O)C(C)(C)[C@@H]5CC[C@]43C)[C@@H]2CC1(C)C [PAVIOSIDEE] | 2.9 µg/mL (≈ 2.75 µM) | 2.1 µg/mL (≈ 1.99 µM)
C/C=C(\C)C(=O)O[C@H]1[C@H](OC(C)=O)[C@]2(CO)[C@H](O)C[C@]3(C)C(=CC[C@@H]4[C@@]5(C)CC[C@H](O[C@@H]6O[C@H](C(=O)O)[C@@H](O[C@@H]7OC[C@@H](O)[C@H](O)[C@H]7O)[C@H](O)[C@H]6O[C@@H]6OC[C@@H](O)[C@H](O)[C@H]6O)[C@](C)(CO)[C@@H]5CC[C@]43C)[C@@H]2CC1(C)C [PAVIOSIDEG] | 3.6 µg/mL (≈ 3.36 µM) | 3.5 µg/mL (≈ 3.27 µM)
C/C=C(/C)C(=O)O[C@H]1[C@H](OC(C)=O)[C@]2(CO)[C@H](O)C[C@]3(C)C(=CC[C@@H]4[C@@]5(C)CC[C@H](O[C@@H]6O[C@H](C(=O)O)[C@@H](O[C@@H]7O[C@H](CO)[C@@H](O)[C@H](O)[C@H]7O)[C@H](O)[C@H]6O[C@@H]6OC[C@@H](O)[C@H](O)[C@H]6O)C(C)(C)[C@@H]5CC[C@]43C)[C@@H]2CC1(C)C [PAVIOSIDEB] | 5.1 µg/mL (≈ 4.7 µM) | 4.9 µg/mL (≈ 4.52 µM)
C/C=C(\C)C(=O)O[C@H]1[C@H](OC(C)=O)[C@]2(CO)[C@H](O)C[C@]3(C)C(=CC[C@@H]4[C@@]5(C)CC[C@H](O[C@@H]6O[C@H](C(=O)O)[C@@H](O[C@@H]7O[C@H](CO)[C@H](O)[C@H](O)[C@H]7O)[C@H](O)[C@H]6O[C@@H]6OC[C@@H](O)[C@H](O)[C@H]6O)C(C)(C)[C@@H]5CC[C@]43C)[C@@H]2CC1(C)C [PAVIOSIDEC] | 5.7 µg/mL (≈ 5.25 µM) | 6.5 µg/mL (≈ 5.99 µM)
C/C=C(/C)C(=O)O[C@H]1[C@H](OC(C)=O)[C@]2(CO)[C@H](O)C[C@]3(C)C(=CC[C@@H]4[C@@]5(C)CC[C@H](O[C@@H]6O[C@H](C(=O)O)[C@@H](O[C@@H]7OC[C@@H](O)[C@H](O)[C@H]7O)[C@H](O)[C@H]6O[C@@H]6OC[C@@H](O)[C@H](O)[C@H]6O)C(C)(C)[C@@H]5CC[C@]43C)[C@@H]2CC1(C)C [PAVIOSIDEF] | 2.8 µg/mL (≈ 2.65 µM) | 2.3 µg/mL (≈ 2.18 µM)
